INS-1E ATP HTS = protection of INS-1E cells from cytokine death, primary screen, ATP luminescence, single point | INS-1E cytokine-induced death, 48 h; normalised: neutral wells 0, positive control 100 | protection from cytokine-induced ATP loss, % at 10 µM | 0.1% of 20,000 active;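 active = mean replicate protection from cytokine-induced ATP loss at least 50% and at least 75% of replicates each reaching 50%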
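Assay system: INS-1E rat cells / Quantity: 8000 cells per well / Medium: RPMI without phenol red, 5% FBS / Probe or stimulus: three-cytokine cocktail (IFN-γ, TNF-α, IL-1β) / Dosing: one compound concentration, pin transfer / Timing: 48 h co-treatment, 10 min post-lysis read / Technique: CellTiter-Glo luminescence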
YB-1 expr inh = inhibitors of YB-1 gene expression, primary screen, cell-based, fluorescence; U2OS, qRT-PCR YB-1 vs CDIP delta delta Cp, 16 h; hits give high values; zero = DMSO, each unit about twofold; delta delta Cp (YB-1 minus CDIP) (test concentration not listed); 0.37% of 30,000 active; AID 434959, 2010;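 active = delta delta Cp rounded down to an integer at or above 3, about 3 SD of DMSO wells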;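 note: higher means less YB-1 transcript or more CDIP transcript relative to DMSO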
T cruzi intra = inhibitors of intracellular Trypanosoma cruzi, primary screen, cell-based, plate reader, single point, set 2; AID 651903, 2012; activity score (inhibition), % at 5.01 µM; intracellular Trypanosoma cruzi in host cells; 4.9% of 22,000 active; in the data active = activity score above about 55%;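 note: parasites and compound incubated about four days before reading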
Large screens that a line does not name were inactive. The sample as a whole holds a higher share of hits than the screen did.

C[C@@H]1CN([C@@H](C)CO)C(=O)c2cccc(NC(=O)Nc3ccc(C(F)(F)F)cc3)c2O[C@H]1CN(C)S(=O)(=O)c1ccc(Cl)cc1	T cruzi intra 80
C[C@H](CO)N1C[C@H](C)[C@H](CN(C)C(=O)Nc2ccccc2)Oc2ncc(C#Cc3ccc(C(F)(F)F)cc3)cc2C1=O	T cruzi intra 83.4 (no result: INS-1E ATP HTS)
COc1ccc(S(=O)(=O)N(C)C[C@H]2Oc3c(NC(=O)c4ccc(-c5nccs5)cc4)cccc3C(=O)N([C@H](C)CO)C[C@H]2C)cc1	none
C[N+]1(C)C2CC[C@H]1CC(OC(=O)C(O)c1ccccc1)C2 (stereo not given in full)	none (no result: INS-1E ATP HTS, T cruzi intra)
C[C@H](CO)N1C[C@H](C)[C@H](CN(C)S(=O)(=O)c2ccc(C#N)cc2)Oc2ncc(C#Cc3ccccc3)cc2C1=O	none (no result: INS-1E ATP HTS)
C[C@@H]1CN([C@H](C)CO)C(=O)c2cccc(NC(=O)Nc3ccc(C(F)(F)F)cc3)c2O[C@H]1CN(C)C(=O)Nc1cccc2ccccc12	none
COc1ccc(S(=O)(=O)Nc2ccc3c(c2)CC(=O)N([C@H](C)CO)C[C@H](C)[C@H](CN(C)CC2CCCCC2)O3)cc1	none
COc1cccc(S(=O)(=O)N(C)C[C@@H]2Oc3ncc(C#Cc4ccccc4)cc3C(=O)N([C@H](C)CO)C[C@@H]2C)c1	T cruzi intra 62 (no result: INS-1E ATP HTS)
C[C@H]1CN([C@@H](C)CO)C(=O)c2cccc(NC(=O)Nc3cccc4ccccc34)c2O[C@H]1CN(C)Cc1ccc2c(c1)OCO2	T cruzi intra 64.6
C[C@@H]1CN([C@@H](C)CO)C(=O)c2cc(NC(=O)Cc3cn(C)c4ccccc34)ccc2O[C@H]1CN(C)Cc1ccc(C(F)(F)F)cc1	T cruzi intra 82
CNC[C@@H]1Oc2ccc(NC(=O)Nc3ccc(F)cc3)cc2C(=O)N([C@H](C)CO)C[C@H]1C	none
COC(=O)C1=C(N)OC2=C(CCCC2=O)C1c1cccnc1 (stereo not given)	none (no result: INS-1E ATP HTS, T cruzi intra)
C[C@@H]1CN([C@@H](C)CO)C(=O)c2cccc(NC(=O)c3nc4ccccc4s3)c2O[C@@H]1CN(C)CC1CCCCC1	T cruzi intra 76
Cc1ccc(S(=O)(=O)N(C)C[C@@H]2Oc3ccc(NC(=O)Nc4cccc5ccccc45)cc3C(=O)N([C@@H](C)CO)C[C@H]2C)cc1	none
C[C@H]1CN([C@@H](C)CO)C(=O)Cc2cc(NC(=O)Nc3ccc4c(c3)OCO4)ccc2O[C@H]1CN(C)C(=O)NC1CCCCC1	none
C[C@@H]1CN([C@@H](C)CO)C(=O)c2cc(NC(=O)Nc3ccc(F)cc3)ccc2O[C@H]1CN(C)S(=O)(=O)c1cn(C)cn1	none
COc1ccc(S(=O)(=O)Nc2ccc3c(c2)CC(=O)N([C@H](C)CO)C[C@@H](C)[C@H](CN(C)CC2CC2)O3)cc1	YB-1 expr inh 3.18
C[C@@H]1CN([C@H](C)CO)C(=O)c2cc(NC(=O)Cc3cn(C)c4ccccc34)ccc2O[C@@H]1CN(C)Cc1ccc(Cl)c(Cl)c1	T cruzi intra 79.1
C[C@@H]1CN([C@H](C)CO)C(=O)c2cccc(NC(=O)Nc3ccc(C(F)(F)F)cc3)c2O[C@@H]1CN(C)CC1CC1	none
C[C@@H]1CN([C@@H](C)CO)C(=O)c2cccc(NC(=O)Nc3ccc(C(F)(F)F)cc3)c2O[C@H]1CN(C)C(=O)Nc1ccc(C(F)(F)F)cc1	T cruzi intra 72
C[C@H](CO)N1C[C@H](C)[C@H](CN(C)S(=O)(=O)c2ccccc2)Oc2ncc(C#Cc3cccc(F)c3)cc2C1=O	none (no result: INS-1E ATP HTS)
CC(C)(C)OC(=O)Nc1cccc(/C=N/NC(=O)c2cccc(C(=O)NO)c2)c1	none
C[C@@H]1CN([C@H](C)CO)C(=O)Cc2cc(NC(=O)Nc3cccc4ccccc34)ccc2O[C@@H]1CN(C)Cc1ccccc1	T cruzi intra 68.2
CC(C)NC(=O)Nc1cccc2c1O[C@H](CN(C)Cc1ccc(C(=O)Nc3ccccc3N)cc1)[C@H](C)CN([C@H](C)CO)C2=O	none
C[C@H]1CN([C@@H](C)CO)C(=O)c2cccc(NC(=O)Nc3ccc(C(F)(F)F)cc3)c2O[C@@H]1CN(C)C(=O)Nc1ccc(C(F)(F)F)cc1	none
C[C@@H]1CN([C@H](C)CO)C(=O)c2cccc(NC(=O)c3nc4ccccc4s3)c2O[C@@H]1CN(C)C(=O)Nc1ccc(C(F)(F)F)cc1	none
